# Measurements: ChEMBL document CHEMBL1909525, “Synthesis and anticonvulsant activity of novel 2,6-diketopiperazine derivatives. Part 1: perhydropyrrole[1,2-a]pyrazines” (Eur J Med Chem, 2011)
# Activity calls are given as the source filed them. The calls are words filed in the database; no cut-off is given here.
# Tests used:
# Mus musculus [1] = assay: Anticonvulsant activity in albino Carworth Farms No.1 mouse assessed as protection against electric-current for 3 secs-induced seizure at 100 mg/kg, ip after 0.5 hrs by 6Hz minimal clonic seizure test; type: functional
# How it was run: (§1)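 6 Hz psychomotor seizure test in mice. Compound given i.p. as a suspension in 0.5% methylcellulose. Corneal stimulation at 32 mA, 0.2-ms monopolar rectangular pulses at 6 Hz for 3 s, from a constant-current device. Tests run 0.25–4 h after dosing. A mouse counted as protected if it resumed normal exploratory behaviour within 10 s; scored as protected/tested.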
# Mus musculus [2] = assay: Anticonvulsant activity in albino Carworth Farms No.1 mouse assessed as protection against electric-current for 3 secs-induced seizure at 100 mg/kg, ip after 2 hrs by 6Hz minimal clonic seizure test; type: functional, organism-based; design: dose 100 mg/kg; how it was run: as §1
# Mus musculus [3] = assay: Neurotoxicity in albino Carworth Farms No.1 mouse assessed as motor impairment at 30 mg/kg, ip after 0.5 hrs by rotarod test; type: toxicity, organism-based; design: dose 30 mg/kg, route intraperitoneal; settings: in vivo
# How it was run: (§2)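 Rotorod neurotoxicity in mice at 6 r.p.m. Compound given i.p. (30, 100, 300 mg/kg) in 0.5% methylcellulose; tested at 30 min and 4 h. Impairment is inability to keep equilibrium on the rod for a given time; scored as impaired/tested.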
# Mus musculus [4] = assay: Anticonvulsant activity in albino Carworth Farms No.1 mouse assessed as protection against electric-current for 3 secs-induced seizure at 100 mg/kg, ip after 0.25 hrs by 6Hz minimal clonic seizure test; type: functional, organism-based; design: dose 100 mg/kg; how it was run: as §1
# Mus musculus [5] = assay: Anticonvulsant activity in albino Carworth Farms No.1 mouse assessed as protection against subcutaneous metrazol-induced seizure at 30 mg/kg, ip after 4 hrs; type: functional, organism-based; design: dose 30 mg/kg
# How it was run: (§3)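 Mouse scMET test. Compound given i.p. (30, 100 or 300 mg/kg) in 0.5% methylcellulose. Pentylenetetrazole 85 mg/kg (CD97) given s.c. at 0.5 or 4 h, then mice observed for 30 min. Protection is absence of clonic spasms; scored as protected/tested.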
# Mus musculus [6] = assay: Anticonvulsant activity in albino Carworth Farms No.1 mouse assessed as protection against subcutaneous metrazol-induced seizure at 100 mg/kg, ip after 4 hrs; type: functional, organism-based; design: dose 100 mg/kg; how it was run: as §3
# Mus musculus [7] = assay: Anticonvulsant activity in albino Carworth Farms No.1 mouse assessed as protection against subcutaneous metrazol-induced seizure at 300 mg/kg, ip after 0.5 hrs; type: functional, organism-based; design: dose 300 mg/kg; how it was run: as §3
# Mus musculus [8] = assay: Anticonvulsant activity in albino Carworth Farms No.1 mouse assessed as protection against electric-current for 3 secs-induced seizure at 100 mg/kg, ip after 4 hrs by 6Hz minimal clonic seizure test; type: functional, organism-based; design: dose 100 mg/kg; how it was run: as §1
# Mus musculus [9] = assay: Anticonvulsant activity in albino Carworth Farms No.1 mouse assessed as protection against electric-current for 3 secs-induced seizure at 75 mg/kg, ip after 0.5 hrs by 6Hz minimal clonic seizure test; type: functional, organism-based; design: dose 75 mg/kg; how it was run: as §1
# Mus musculus [10] = assay: Anticonvulsant activity in albino Carworth Farms No.1 mouse assessed as protection against electric-current for 3 secs-induced seizure at 75 mg/kg, ip after 1 hr by 6Hz minimal clonic seizure test; type: functional, organism-based; design: dose 75 mg/kg; how it was run: as §1
# Mus musculus [11] = assay: Anticonvulsant activity in albino Carworth Farms No.1 mouse assessed as protection against electric-current for 3 secs-induced seizure at 75 mg/kg, ip after 4 hrs by 6Hz minimal clonic seizure test; type: functional, organism-based; design: dose 75 mg/kg; how it was run: as §1
# Mus musculus [12] = assay: Anticonvulsant activity in ip dosed albino Carworth Farms No.1 mouse assessed as protection against maximal electroshock-induced seizure after 0.25 hrs; type: functional; settings: albino Carworth Farms No.1, ip
# How it was run: (§4)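 Mouse quantification at the time of peak effect, compound given i.p. in 0.5% methylcellulose. Groups of at least eight mice received varied doses until at least two points fell between 100 and 0% response. ED50 (MES, scMET) and TD50 (rotorod) with 95% CI by probit analysis (Finney). PI = TD50/ED50 MES.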
# Mus musculus [13] = assay: Anticonvulsant activity in ip dosed albino Carworth Farms No.1 mouse assessed as protection against subcutaneous metrazol-induced seizure after 0.25 hrs; type: functional; settings: albino Carworth Farms No.1, 0.25 h; how it was run: as §4
# Mus musculus [14] = assay: Anticonvulsant activity in ip dosed albino Carworth Farms No.1 mouse assessed as time needs to show peak effect for protection against maximal electroshock-induced seizure; type: functional
# Mus musculus [15] = assay: Anticonvulsant activity in ip dosed albino Carworth Farms No.1 mouse assessed as protection against electric-current for 3 secs-induced seizure after 0.25 hrs by 6Hz minimal clonic seizure test; type: functional; settings: albino Carworth Farms No.1, ip
# Rattus norvegicus [16] = assay: Anticonvulsant activity in po dosed albino Sprague-Dawley rat assessed as protection against subcutaneous metrazol-induced seizure after 0.25 hrs; type: functional
# How it was run: (§5)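 Rats dosed orally, compound in 0.5% methylcellulose. MES at 150 mA, 60 Hz, 0.2 s; scMET with pentylenetetrazole 70 mg/kg s.c. plus 30 min observation; rotorod for toxicity.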
# [17] = Neurotoxicity in po dosed albino Sprague-Dawley rat assessed as motor impairment after 0.25 hrs by rotarod test; type: toxicity, organism-based; settings: in vivo; how it was run: as §5
# Rattus norvegicus [18] = organism: Rattus norvegicus; assay: Activation of voltage-gated sodium channel in Wistar rat cerebral prefrontal coronal slices assessed as increase of 0.1 Hz current-induced current amplitude at 10 uM after 5 mins by whole cell voltage clamp method
# How it was run: (§6)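 Whole-cell voltage clamp on mechanically dispersed mPFC cells from coronal prefrontal slices of 3-week-old male Wistar rats. Bath: TEA-OH 90, NaCl 30, HEPES 10, MgCl2 2, CaCl2 2, glucose 15 mM, pH 7.4. Na+ currents evoked at 0.1 Hz by a step to -20 mV (30 ms) after a -100 mV prepulse (1000 ms). Amplitude compared before and after 5 min compound application; n = 3.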
# Mus musculus [19] = assay: Anticonvulsant activity in albino Carworth Farms No.1 mouse assessed as protection against maximal electroshock-induced seizure at 30 mg/kg, ip after 0.5 hrs; type: functional, organism-based; design: dose 30 mg/kg
# How it was run: (§7)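 Mouse MES test with compound given i.p. (30, 100 or 300 mg/kg) in 0.5% methylcellulose; tested at 0.5 and 4 h. Corneal stimulus of 50 mA at 60 Hz for 0.2 s, electrodes primed with 0.5% butacaine in 0.9% NaCl. Protection is abolition of hindlimb tonic extension; scored as protected/tested.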
# Mus musculus [20] = assay: Anticonvulsant activity in albino Carworth Farms No.1 mouse assessed as protection against maximal electroshock-induced seizure at 30 mg/kg, ip after 4 hrs; type: functional, organism-based; design: dose 30 mg/kg; how it was run: as §7
# Mus musculus [21] = assay: Anticonvulsant activity in albino Carworth Farms No.1 mouse assessed as protection against maximal electroshock-induced seizure at 100 mg/kg, ip after 0.5 hrs; type: functional, organism-based; design: dose 100 mg/kg; how it was run: as §7
# Mus musculus [22] = assay: Anticonvulsant activity in albino Carworth Farms No.1 mouse assessed as protection against maximal electroshock-induced seizure at 100 mg/kg, ip after 4 hrs; type: functional, organism-based; design: dose 100 mg/kg; how it was run: as §7
# Mus musculus [23] = assay: Anticonvulsant activity in albino Carworth Farms No.1 mouse assessed as protection against maximal electroshock-induced seizure at 300 mg/kg, ip after 4 hrs; type: functional, organism-based; design: dose 300 mg/kg; how it was run: as §7
# Rattus norvegicus [24] = organism: Rattus norvegicus; assay: Inhibition of voltage-gated sodium channel in Wistar rat cerebral prefrontal coronal slices assessed as decrease of 0.1 Hz current-induced current amplitude at 10 to 100 uM after 5 mins by whole cell voltage clamp method; how it was run: as §6
# Mus musculus [25] = assay: Neurotoxicity in albino Carworth Farms No.1 mouse assessed as motor impairment at 30 mg/kg, ip after 4 hrs by rotarod test; type: toxicity, organism-based; design: dose 30 mg/kg, route intraperitoneal; settings: in vivo; how it was run: as §2
# Mus musculus [26] = assay: Neurotoxicity in albino Carworth Farms No.1 mouse assessed as motor impairment at 300 mg/kg, ip after 4 hrs by rotarod test; type: toxicity, organism-based; design: dose 300 mg/kg, route intraperitoneal; settings: in vivo; how it was run: as §2
smiles,measurement,setting,value
O=C1NC(=O)[C@@H]2CCCN2[C@H]1c1ccccc1,Activity,Mus musculus [1],inactive
same,Activity,Mus musculus [2],inactive
same,Activity,Mus musculus [3],Non-toxic
same,Activity,Mus musculus [4],Active
same,Activity,Mus musculus [5],inactive
same,Activity,Mus musculus [6],inactive
same,Activity,Mus musculus [7],inactive
same,Activity,Mus musculus [8],inactive
same,Activity,Mus musculus [9],Active
same,Activity,Mus musculus [10],inactive
same,Activity,Mus musculus [11],inactive
same,ED50,Mus musculus [12],69.5 mg/kg
same,ED50,Mus musculus [13],87.9 mg/kg
same,Time,Mus musculus [14],0.25 h
same,ED50,Mus musculus [15],9.93 mg/kg
same,ED50,Rattus norvegicus [16],114 mg/kg
same,TD50 at 0.25 h,[17],> 500 mg/kg
same,Activity,Rattus norvegicus [18],3%
same,Activity,Mus musculus [19],inactive
same,Activity,Mus musculus [20],inactive
same,Activity,Mus musculus [21],Active
same,Activity,Mus musculus [22],inactive
same,Activity,Mus musculus [23],inactive
same,inhibition,Rattus norvegicus [24],inactive
same,Activity,Mus musculus [25],Non-toxic
same,Activity,Mus musculus [26],Non-toxic
